Test results reported in ChEMBL document CHEMBL3286247, “Expansion of Antibacterial Spectrum of Muraymycins toward Pseudomonas aeruginosa” (ACS Med Chem Lett, 2014).
Values after ≈ are worked out from the molar mass of the structure shown.

Assays:
[1] = system: Pseudomonas aeruginosa; assay: Antibacterial activity against Pseudomonas aeruginosa YY165 deltamexB mutant assessed as growth inhibition after 20 hrs by microdilution method; type: functional; settings: YY165, 20 h
How it was run: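 Broth microdilution per CLSI in cation-adjusted Mueller–Hinton broth; serial 2-fold compound dilutions inoculated with 5 × 10⁴ CFU per well (0.1 mL), incubated 35 °C for 20 h, then MIC scored. Strain YY165 is a MexB deletion mutant lacking the inner-membrane transporter of the MexAB-OprM efflux system.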

[2] = system: Pseudomonas aeruginosa; assay: Antibacterial activity against clinical isolate Pseudomonas aeruginosa SR27156 assessed as growth inhibition after 20 hrs by microdilution method; type: functional; settings: SR27156, 20 h
How it was run: (§1)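 Broth microdilution per CLSI in cation-adjusted Mueller-Hinton broth, using serial 2-fold compound dilutions. Each strain was inoculated at 5 × 10⁴ CFU per well in 0.1 mL. Plates were incubated at 35 °C for 20 h, and the MIC was then scored.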

[3] = Inhibition of Staphylococcus aureus MraY by fluorescence assay
How it was run: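 Purified S. aureus MraY was given UDP-MurNAc-dansylpentapeptide as substrate. Formation of dansylated lipid I was followed by fluorescence enhancement (excitation 355 nm, emission 535 nm).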

[4] = system: Pseudomonas aeruginosa; assay: Antibacterial activity against Pseudomonas aeruginosa ATCC 25619 assessed as growth inhibition after 20 hrs by microdilution method; type: functional; settings: ATCC 25619, 20 h; how it was run: as §1
[5] = system: Pseudomonas aeruginosa; assay: Antibacterial activity against Pseudomonas aeruginosa ATCC 27853 assessed as growth inhibition after 20 hrs by microdilution method; type: functional; settings: ATCC 27853, 20 h; how it was run: as §1
[6] = system: Pseudomonas aeruginosa; assay: Antibacterial activity against Pseudomonas aeruginosa PAO1 assessed as growth inhibition after 20 hrs by microdilution method; type: functional; settings: PAO1, 20 h; how it was run: as §1

## CCCCCCCCCCCCCCC[C@H](NC(=O)c1ccccc1)C(=O)NCCCN[C@H](C(=O)O)[C@H](O[C@@H]1O[C@H](CN)[C@@H](O)[C@H]1O)[C@H]1O[C@@H](n2ccc(=O)[nH]c2=O)[C@H](O)[C@@H]1O
[1]
  MIC: > 64 µg/mL
[2]
  MIC: > 64 µg/mL
[3]
  IC50: 29.6 nM
[4]
  MIC: > 64 µg/mL
[5]
  MIC: > 64 µg/mL
[6]
  MIC: > 64 µg/mL

## CCCCCCCCCCCCCC(=O)N[C@@H](CCCNC(=N)N)C(=O)NCCCN[C@H](C(=O)O)[C@H](O[C@@H]1O[C@H](CN)[C@@H](O)[C@H]1O)[C@H]1O[C@@H](n2ccc(=O)[nH]c2=O)[C@H](O)[C@@H]1O
[1]
  MIC: 16 µg/mL (≈ 18.3 µM)
[2]
  MIC: 16 µg/mL (≈ 18.3 µM)
[3]
  IC50: 2.1 nM
[4]
  MIC: 16 µg/mL (≈ 18.3 µM)
[5]
  MIC: 32 µg/mL (≈ 36.7 µM)
[6]
  MIC: 32 µg/mL (≈ 36.7 µM)

## CCCCCCCCCCCCCCC[C@H](NC(=O)[C@@H](N)[C@@H]1CCNC(=N)N1)C(=O)NCCCN[C@H](C(=O)O)[C@H](O[C@@H]1O[C@H](CN)[C@@H](O)[C@H]1O)[C@H]1O[C@@H](n2ccc(=O)[nH]c2=O)[C@H](O)[C@@H]1O
[1]
  MIC: 32 µg/mL (≈ 34.5 µM)
[2]
  MIC: 64 µg/mL (≈ 69 µM)
[3]
  IC50: 2.4 nM
[4]
  MIC: > 64 µg/mL
[5]
  MIC: > 64 µg/mL
[6]
  MIC: > 64 µg/mL

## CCCCCCCCCCCCCCC[C@H](NC(=O)c1cccnc1)C(=O)NCCCN[C@H](C(=O)O)[C@H](O[C@@H]1O[C@H](CN)[C@@H](O)[C@H]1O)[C@H]1O[C@@H](n2ccc(=O)[nH]c2=O)[C@H](O)[C@@H]1O
[1]
  MIC: > 64 µg/mL
[2]
  MIC: > 64 µg/mL
[3]
  IC50: 9.6 nM
[4]
  MIC: 64 µg/mL (≈ 72.9 µM)
[5]
  MIC: > 64 µg/mL
[6]
  MIC: > 64 µg/mL

## CCCCCCCCCCCCCCC[C@H](NC(=O)c1ccnnc1)C(=O)NCCCN[C@H](C(=O)O)[C@H](O[C@@H]1O[C@H](CN)[C@@H](O)[C@H]1O)[C@H]1O[C@@H](n2ccc(=O)[nH]c2=O)[C@H](O)[C@@H]1O
[1]
  MIC: 64 µg/mL (≈ 72.8 µM)
[2]
  MIC: > 64 µg/mL
[3]
  IC50: 13.5 nM
[4]
  MIC: 64 µg/mL (≈ 72.8 µM)
[5]
  MIC: > 64 µg/mL
[6]
  MIC: > 64 µg/mL

## CCCCCCCCCCC(=O)N[C@@H](CCCNC(=N)N)C(=O)NCCCN[C@H](C(=O)O)[C@H](O[C@@H]1O[C@H](CN)[C@@H](O)[C@H]1O)[C@H]1O[C@@H](n2ccc(=O)[nH]c2=O)[C@H](O)[C@@H]1O
[1]
  MIC: > 64 µg/mL
[2]
  MIC: > 64 µg/mL
[3]
  IC50: 9.8 nM
[4]
  MIC: 32 µg/mL (≈ 38.6 µM)
[5]
  MIC: > 64 µg/mL
[6]
  MIC: > 64 µg/mL

## CC(C)CCCC(=O)N[C@@H](CCCNC(=N)N)C(=O)NCCCN[C@H](C(=O)O)[C@H](O[C@@H]1O[C@H](CN)[C@@H](O)[C@H]1O)[C@H]1O[C@@H](n2ccc(=O)[nH]c2=O)[C@H](O)[C@@H]1O
[1]
  MIC: > 64 µg/mL
[2]
  MIC: > 64 µg/mL
[3]
  IC50: 225 nM
[4]
  MIC: > 64 µg/mL
[5]
  MIC: > 64 µg/mL
[6]
  MIC: > 64 µg/mL

## CCCCCCCCCCCCCCC[C@H](NC(=O)c1cnccn1)C(=O)NCCCN[C@H](C(=O)O)[C@H](O[C@@H]1O[C@H](CN)[C@@H](O)[C@H]1O)[C@H]1O[C@@H](n2ccc(=O)[nH]c2=O)[C@H](O)[C@@H]1O
[1]
  MIC: > 64 µg/mL
[2]
  MIC: > 64 µg/mL
[3]
  IC50: 33.1 nM
[4]
  MIC: 64 µg/mL (≈ 72.8 µM)
[5]
  MIC: > 64 µg/mL
[6]
  MIC: > 64 µg/mL

## N=C(N)NCCCCCC(=O)NCCCCCC(=O)NCCCN[C@H](C(=O)O)[C@H](O[C@@H]1O[C@H](CN)[C@@H](O)[C@H]1O)[C@H]1O[C@@H](n2ccc(=O)[nH]c2=O)[C@H](O)[C@@H]1O
[1]
  MIC: > 64 µg/mL
[2]
  MIC: > 64 µg/mL
[3]
  IC50: 1490 nM
[4]
  MIC: > 64 µg/mL
[5]
  MIC: > 64 µg/mL
[6]
  MIC: > 64 µg/mL

## CCCCCCCCCCCCCCC[C@H](NC(=O)c1ccc2ccccc2n1)C(=O)NCCCN[C@H](C(=O)O)[C@H](O[C@@H]1O[C@H](CN)[C@@H](O)[C@H]1O)[C@H]1O[C@@H](n2ccc(=O)[nH]c2=O)[C@H](O)[C@@H]1O
[1]
  MIC: > 64 µg/mL
[2]
  MIC: > 64 µg/mL
[3]
  IC50: 105 nM
[4]
  MIC: > 64 µg/mL
[5]
  MIC: > 64 µg/mL
[6]
  MIC: > 64 µg/mL

## CCCCCCCCCCCCCCC[C@H](NC(=O)[C@@H](NC(=O)N[C@H](C(=O)O)C(C)C)[C@@H]1CCNC(=N)N1)C(=O)NCCCN[C@H](C(=O)O)[C@H](O[C@@H]1O[C@H](CN)[C@@H](O)[C@H]1O)[C@H]1O[C@@H](n2ccc(=O)[nH]c2=O)[C@H](O)[C@@H]1O
[1]
  MIC: > 64 µg/mL
[2]
  MIC: > 64 µg/mL
[3]
  IC50: 1.1 nM
[4]
  MIC: > 64 µg/mL
[5]
  MIC: > 64 µg/mL
[6]
  MIC: > 64 µg/mL

## CCCCCCCCCCCCCCC[C@H](NC(=O)[C@H](CCCN)NC(=O)N[C@H](C(=O)O)C(C)C)C(=O)NCCCN[C@H](C(=O)O)[C@H](O[C@@H]1O[C@H](CN)[C@@H](O)[C@H]1O)[C@H]1O[C@@H](n2ccc(=O)[nH]c2=O)[C@H](O)[C@@H]1O
[1]
  MIC: > 64 µg/mL
[2]
  MIC: > 64 µg/mL
[3]
  IC50: 0.8 nM
[4]
  MIC: > 64 µg/mL
[5]
  MIC: > 64 µg/mL
[6]
  MIC: > 64 µg/mL

## CCCCCCCCCCCCCCC[C@H](NC(=O)c1ccncc1)C(=O)NCCCN[C@H](C(=O)O)[C@H](O[C@@H]1O[C@H](CN)[C@@H](O)[C@H]1O)[C@H]1O[C@@H](n2ccc(=O)[nH]c2=O)[C@H](O)[C@@H]1O
[1]
  MIC: > 64 µg/mL
[2]
  MIC: > 64 µg/mL
[3]
  IC50: 8.1 nM
[4]
  MIC: 64 µg/mL (≈ 72.9 µM)
[5]
  MIC: > 64 µg/mL
[6]
  MIC: > 64 µg/mL

## C[C@@H](O)[C@H]1C(=O)N2C(C(=O)O)=C(S[C@@H]3CN[C@H](CNS(N)(=O)=O)C3)[C@H](C)[C@H]12 [DORIPENEM]
[1]
  MIC: 0.25 µg/mL (≈ 0.595 µM)
[2]
  MIC: 0.031 µg/mL (≈ 0.0737 µM)
[4]
  MIC: 0.063 µg/mL (≈ 0.15 µM)
[5]
  MIC: 0.5 µg/mL (≈ 1.19 µM)
[6]
  MIC: 0.5 µg/mL (≈ 1.19 µM)

## CCCCCCCCCCCCCCC[C@H](NC(=O)[C@H](CCCNC(=N)N)NC(=O)N[C@H](C(=O)O)C(C)C)C(=O)NCCCN[C@H](C(=O)O)[C@H](O[C@@H]1O[C@H](CN)[C@@H](O)[C@H]1O)[C@H]1O[C@@H](n2ccc(=O)[nH]c2=O)[C@H](O)[C@@H]1O
[1]
  MIC: > 64 µg/mL
[2]
  MIC: > 64 µg/mL
[3]
  IC50: 0.7 nM
[4]
  MIC: > 64 µg/mL
[5]
  MIC: > 64 µg/mL
[6]
  MIC: > 64 µg/mL

## CCCCCCCCCCCCCCC[C@H](N)C(=O)NCCCN[C@H](C(=O)O)[C@H](O[C@@H]1O[C@H](CN)[C@@H](O)[C@H]1O)[C@H]1O[C@@H](n2ccc(=O)[nH]c2=O)[C@H](O)[C@@H]1O
[1]
  MIC: 32 µg/mL (≈ 41.4 µM)
[2]
  MIC: > 64 µg/mL
[3]
  IC50: 2.6 nM
[4]
  MIC: 32 µg/mL (≈ 41.4 µM)
[5]
  MIC: > 64 µg/mL
[6]
  MIC: > 64 µg/mL

## CCCCCCCCCCCCCCC[C@H](NC(C)=O)C(=O)NCCCN[C@H](C(=O)O)[C@H](O[C@@H]1O[C@H](CN)[C@@H](O)[C@H]1O)[C@H]1O[C@@H](n2ccc(=O)[nH]c2=O)[C@H](O)[C@@H]1O
[1]
  MIC: 32 µg/mL (≈ 39.3 µM)
[2]
  MIC: 64 µg/mL (≈ 78.5 µM)
[3]
  IC50: 2.7 nM
[4]
  MIC: 32 µg/mL (≈ 39.3 µM)
[5]
  MIC: > 64 µg/mL
[6]
  MIC: 64 µg/mL (≈ 78.5 µM)

## CC(C)C[C@H](NC(=O)[C@@H](NC(=O)N[C@H](C(=O)O)C(C)C)[C@@H]1CCNC(=N)N1)C(=O)NCCCN[C@H](C(=O)O)[C@H](O[C@@H]1O[C@H](CN)[C@@H](O)[C@H]1O)[C@H]1O[C@@H](n2ccc(=O)[nH]c2=O)[C@H](O)[C@@H]1O [MURAMYCIN D2]
[1]
  MIC: 64 µg/mL (≈ 69.9 µM)
[2]
  MIC: 32 µg/mL (≈ 34.9 µM)
[3]
  IC50: 2.8 nM
[4]
  MIC: 64 µg/mL (≈ 69.9 µM)
[5]
  MIC: > 64 µg/mL
[6]
  MIC: > 64 µg/mL
